Tested on: Fibroblast
Test: Multiplex assay against human fibroblast
Type: toxicity, cell-based
Procedure, shortened: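 Live cells were stained at seeding with Hoechst33342, BioTracker Green Microtubule Cytoskeleton Dye, MitoTracker Red and Annexin V Alexa Fluor 680. Following compound addition, they were imaged on a CQ1 microscope at 37°C and 5% CO2 and gated by CellPathfinder machine learning into Hoechst high-intensity objects or normal cells, with normal cells split into healthy, pyknosed or fragmented nuclei and pyknosed cells into mitotic or apoptotic. Tubulin, mitochondrial-mass and membrane-permeability phenotypes are per cents of healthy-nucleus cells.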

[1] = 12 h, 1 µM, compound concentration 1 uM, replicate 1
[2] = 12 h, 1 µM, compound concentration 1 uM, replicate 2
[3] = 12 h, 10 µM, compound concentration 10 uM, replicate 1
[4] = 12 h, 10 µM, compound concentration 10 uM, replicate 2
[5] = 24 h, 1 µM, compound concentration 1 uM, replicate 1
[6] = 24 h, 1 µM, compound concentration 1 uM, replicate 2
[7] = 24 h, 10 µM, compound concentration 10 uM, replicate 1
[8] = 24 h, 10 µM, compound concentration 10 uM, replicate 2
[9] = 48 h, 1 µM, compound concentration 1 uM, replicate 1
[10] = 48 h, 1 µM, compound concentration 1 uM, replicate 2
[11] = 48 h, 10 µM, compound concentration 10 uM, replicate 1
[12] = 48 h, 10 µM, compound concentration 10 uM, replicate 2

SMILES: CC1=C(C(=O)Nc2cc3cn[nH]c3cc2F)C(c2ccc(C(F)(F)F)cc2)CC(=O)N1 (stereo not drawn)
- Population Apoptotic (%) [1]: 78%
- Population Fragmented Nuclei (%) [1]: 29%
- Population Healthy Nuclei (%) [1]: 41%
- Population Hoechst High Intensity Objects (%) [1]: 12%
- Population Membrane Permeable-Phenotype (%) [1]: 20%
- Population Mitochondria Different-Phenotype (%) [1]: 6%
- Population Mitotic Cells (%) [1]: 21%
- Population Normal (%) [1]: 87%
- Population Pyknosed Nuclei (%) [1]: 29%
- Population Tubulin-Different-Phenotype (%) [1]: 31%
- Total Cell Count [1]: 124
- Population Apoptotic (%) [2]: 50%
- Population Fragmented Nuclei (%) [2]: 2%
- Population Healthy Nuclei (%) [2]: 93%
- Population Hoechst High Intensity Objects (%) [2]: 10%
- Population Membrane Permeable-Phenotype (%) [2]: 4%
- Population Mitochondria Different-Phenotype (%) [2]: 9%
- Population Mitotic Cells (%) [2]: 50%
- Population Normal (%) [2]: 89%
- Population Pyknosed Nuclei (%) [2]: 4%
- Population Tubulin-Different-Phenotype (%) [2]: 14%
- Total Cell Count [2]: 76
- Population Apoptotic (%) [3]: 55%
- Population Fragmented Nuclei (%) [3]: 25%
- Population Healthy Nuclei (%) [3]: 46%
- Population Hoechst High Intensity Objects (%) [3]: 9%
- Population Membrane Permeable-Phenotype (%) [3]: 24%
- Population Mitochondria Different-Phenotype (%) [3]: 11%
- Population Mitotic Cells (%) [3]: 44%
- Population Normal (%) [3]: 90%
- Population Pyknosed Nuclei (%) [3]: 27%
- Population Tubulin-Different-Phenotype (%) [3]: 50%
- Total Cell Count [3]: 144
- Population Apoptotic (%) [4]: 50%
- Population Fragmented Nuclei (%) [4]: 21%
- Population Healthy Nuclei (%) [4]: 70%
- Population Membrane Permeable-Phenotype (%) [4]: 5%
- Population Mitochondria Different-Phenotype (%) [4]: 12%
- Population Mitotic Cells (%) [4]: 50%
- Population Pyknosed Nuclei (%) [4]: 7%
- Population Tubulin-Different-Phenotype (%) [4]: 25%
- Total Cell Count [4]: 97
- Population Apoptotic (%) [5]: 54%
- Population Fragmented Nuclei (%) [5]: 20%
- Population Healthy Nuclei (%) [5]: 56%
- Population Hoechst High Intensity Objects (%) [5]: 18%
- Population Membrane Permeable-Phenotype (%) [5]: 35%
- Population Mitochondria Different-Phenotype (%) [5]: 1%
- Population Mitotic Cells (%) [5]: 45%
- Population Normal (%) [5]: 81%
- Population Pyknosed Nuclei (%) [5]: 23%
- Population Tubulin-Different-Phenotype (%) [5]: 25%
- Total Cell Count [5]: 127
- Population Apoptotic (%) [6]: 42%
- Population Fragmented Nuclei (%) [6]: 7%
- Population Healthy Nuclei (%) [6]: 86%
- Population Hoechst High Intensity Objects (%) [6]: 4%
- Population Membrane Permeable-Phenotype (%) [6]: 10%
- Population Mitochondria Different-Phenotype (%) [6]: 13%
- Population Mitotic Cells (%) [6]: 57%
- Population Normal (%) [6]: 95%
- Population Pyknosed Nuclei (%) [6]: 6%
- Population Tubulin-Different-Phenotype (%) [6]: 16%
- Total Cell Count [6]: 93
- Population Apoptotic (%) [7]: 40%
- Population Fragmented Nuclei (%) [7]: 25%
- Population Healthy Nuclei (%) [7]: 54%
- Population Hoechst High Intensity Objects (%) [7]: 9%
- Population Membrane Permeable-Phenotype (%) [7]: 22%
- Population Mitochondria Different-Phenotype (%) [7]: 8%
- Population Mitotic Cells (%) [7]: 59%
- Population Normal (%) [7]: 90%
- Population Pyknosed Nuclei (%) [7]: 19%
- Population Tubulin-Different-Phenotype (%) [7]: 40%
- Total Cell Count [7]: 125
- Population Apoptotic (%) [8]: 75%
- Population Fragmented Nuclei (%) [8]: 23%
- Population Healthy Nuclei (%) [8]: 68%
- Population Hoechst High Intensity Objects (%) [8]: 6%
- Population Membrane Permeable-Phenotype (%) [8]: 4%
- Population Mitochondria Different-Phenotype (%) [8]: 14%
- Population Mitotic Cells (%) [8]: 25%
- Population Normal (%) [8]: 93%
- Population Pyknosed Nuclei (%) [8]: 8%
- Population Tubulin-Different-Phenotype (%) [8]: 29%
- Total Cell Count [8]: 119
- Population Apoptotic (%) [9]: 66%
- Population Fragmented Nuclei (%) [9]: 33%
- Population Healthy Nuclei (%) [9]: 48%
- Population Hoechst High Intensity Objects (%) [9]: 11%
- Population Membrane Permeable-Phenotype (%) [9]: 19%
- Population Mitochondria Different-Phenotype (%) [9]: 5%
- Population Mitotic Cells (%) [9]: 33%
- Population Normal (%) [9]: 88%
- Population Pyknosed Nuclei (%) [9]: 18%
- Population Tubulin-Different-Phenotype (%) [9]: 14%
- Total Cell Count [9]: 131
- Population Apoptotic (%) [10]: 33%
- Population Fragmented Nuclei (%) [10]: 31%
- Population Healthy Nuclei (%) [10]: 65%
- Population Hoechst High Intensity Objects (%) [10]: 22%
- Population Membrane Permeable-Phenotype (%) [10]: 6%
- Population Mitochondria Different-Phenotype (%) [10]: 0%
- Population Mitotic Cells (%) [10]: 66%
- Population Normal (%) [10]: 77%
- Population Pyknosed Nuclei (%) [10]: 3%
- Population Tubulin-Different-Phenotype (%) [10]: 23%
- Total Cell Count [10]: 127
- Population Apoptotic (%) [11]: 46%
- Population Fragmented Nuclei (%) [11]: 33%
- Population Healthy Nuclei (%) [11]: 54%
- Population Hoechst High Intensity Objects (%) [11]: 11%
- Population Membrane Permeable-Phenotype (%) [11]: 26%
- Population Mitochondria Different-Phenotype (%) [11]: 4%
- Population Mitotic Cells (%) [11]: 53%
- Population Normal (%) [11]: 88%
- Population Pyknosed Nuclei (%) [11]: 11%
- Population Tubulin-Different-Phenotype (%) [11]: 23%
- Total Cell Count [11]: 130
- Population Apoptotic (%) [12]: 62%
- Population Fragmented Nuclei (%) [12]: 26%
- Population Healthy Nuclei (%) [12]: 65%
- Population Membrane Permeable-Phenotype (%) [12]: 7%
- Population Mitochondria Different-Phenotype (%) [12]: 1%
- Population Mitotic Cells (%) [12]: 37%
- Population Pyknosed Nuclei (%) [12]: 8%
- Population Tubulin-Different-Phenotype (%) [12]: 22%
- Total Cell Count [12]: 109

Source: ChEMBL document CHEMBL4689842, “EUbOPEN Chemogenomics Library wave 1” (2021)
